pIC50: −log10 of the molar value.
Tests used:
Interstitial collagenase = target: T1, Interstitial collagenase (Homo sapiens, UniProt P03956); test: In vitro inhibition of human matrix metalloprotease-1
T1 sequence (P03956 whole entry): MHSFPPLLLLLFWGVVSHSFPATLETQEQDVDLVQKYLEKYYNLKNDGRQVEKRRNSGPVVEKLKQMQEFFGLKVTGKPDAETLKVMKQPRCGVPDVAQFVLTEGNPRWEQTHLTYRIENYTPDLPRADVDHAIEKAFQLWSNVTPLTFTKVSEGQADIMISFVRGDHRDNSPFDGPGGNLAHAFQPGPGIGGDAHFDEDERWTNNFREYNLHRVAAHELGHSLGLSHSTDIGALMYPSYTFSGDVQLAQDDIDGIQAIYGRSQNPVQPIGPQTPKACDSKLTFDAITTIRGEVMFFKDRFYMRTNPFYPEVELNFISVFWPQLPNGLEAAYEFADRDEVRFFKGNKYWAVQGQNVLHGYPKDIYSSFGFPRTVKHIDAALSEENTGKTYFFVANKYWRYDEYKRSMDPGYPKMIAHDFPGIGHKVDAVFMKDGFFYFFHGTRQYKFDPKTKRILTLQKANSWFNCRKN

[1] = target: 72 kDa type IV collagenase (Homo sapiens, UniProt P08253); test: In vitro inhibition of human matrix metalloprotease-2
Sequence of 72 kDa type IV collagenase (P08253 whole entry): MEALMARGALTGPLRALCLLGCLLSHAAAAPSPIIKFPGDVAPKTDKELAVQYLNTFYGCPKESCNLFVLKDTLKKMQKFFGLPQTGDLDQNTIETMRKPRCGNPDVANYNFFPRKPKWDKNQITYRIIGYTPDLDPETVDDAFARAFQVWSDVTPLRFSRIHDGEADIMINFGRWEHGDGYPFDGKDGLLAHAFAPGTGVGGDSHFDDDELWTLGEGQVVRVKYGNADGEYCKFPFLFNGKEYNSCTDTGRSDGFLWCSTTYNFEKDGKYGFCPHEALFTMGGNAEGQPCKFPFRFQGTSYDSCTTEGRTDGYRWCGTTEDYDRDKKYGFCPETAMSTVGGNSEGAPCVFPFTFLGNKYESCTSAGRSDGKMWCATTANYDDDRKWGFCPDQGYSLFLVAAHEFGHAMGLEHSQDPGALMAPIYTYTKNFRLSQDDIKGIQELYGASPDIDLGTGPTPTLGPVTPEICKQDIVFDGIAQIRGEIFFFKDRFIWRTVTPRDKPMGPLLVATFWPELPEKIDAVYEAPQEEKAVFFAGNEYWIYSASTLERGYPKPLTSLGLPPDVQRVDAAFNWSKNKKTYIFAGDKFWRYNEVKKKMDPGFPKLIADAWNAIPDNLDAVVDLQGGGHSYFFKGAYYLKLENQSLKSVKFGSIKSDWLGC

[2] = target: Matrix metalloproteinase-9 (Homo sapiens, UniProt P14780); test: In vitro inhibition of human matrix metalloprotease-9
Sequence of Matrix metalloproteinase-9 (P14780 whole entry): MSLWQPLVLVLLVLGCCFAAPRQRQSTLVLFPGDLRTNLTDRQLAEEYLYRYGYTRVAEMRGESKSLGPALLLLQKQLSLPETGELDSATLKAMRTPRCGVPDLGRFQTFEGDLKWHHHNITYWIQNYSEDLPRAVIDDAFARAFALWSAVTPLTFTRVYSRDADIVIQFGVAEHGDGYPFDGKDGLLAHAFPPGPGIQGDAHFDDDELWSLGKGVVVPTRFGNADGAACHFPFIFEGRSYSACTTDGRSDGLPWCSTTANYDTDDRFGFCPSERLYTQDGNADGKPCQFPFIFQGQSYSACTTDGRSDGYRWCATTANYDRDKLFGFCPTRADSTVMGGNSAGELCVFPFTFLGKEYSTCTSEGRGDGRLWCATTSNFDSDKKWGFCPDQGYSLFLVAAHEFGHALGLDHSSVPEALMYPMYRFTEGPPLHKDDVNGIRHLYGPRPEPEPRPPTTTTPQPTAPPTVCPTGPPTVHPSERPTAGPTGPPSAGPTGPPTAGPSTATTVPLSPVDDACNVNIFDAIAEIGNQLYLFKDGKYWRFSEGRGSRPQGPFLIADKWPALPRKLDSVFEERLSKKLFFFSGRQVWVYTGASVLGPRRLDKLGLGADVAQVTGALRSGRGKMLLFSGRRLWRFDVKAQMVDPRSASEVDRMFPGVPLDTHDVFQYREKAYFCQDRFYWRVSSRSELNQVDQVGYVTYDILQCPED
Outline: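 APMA-activated enzyme, fluorogenic quenched peptide substrate Dnp-Pro-Cha-Gly-Cys(Me)-His-Ala-Lys(Nma)-NH₂, cleaved between Gly and Cys; inhibition read as substrate cleavage, reported as IC50 (nM).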

Stromelysin-1 = Stromelysin-1 (Homo sapiens, UniProt P08254); test: In vitro inhibitory activity against matrix metalloprotease-3
Sequence of Stromelysin-1 (P08254 whole entry): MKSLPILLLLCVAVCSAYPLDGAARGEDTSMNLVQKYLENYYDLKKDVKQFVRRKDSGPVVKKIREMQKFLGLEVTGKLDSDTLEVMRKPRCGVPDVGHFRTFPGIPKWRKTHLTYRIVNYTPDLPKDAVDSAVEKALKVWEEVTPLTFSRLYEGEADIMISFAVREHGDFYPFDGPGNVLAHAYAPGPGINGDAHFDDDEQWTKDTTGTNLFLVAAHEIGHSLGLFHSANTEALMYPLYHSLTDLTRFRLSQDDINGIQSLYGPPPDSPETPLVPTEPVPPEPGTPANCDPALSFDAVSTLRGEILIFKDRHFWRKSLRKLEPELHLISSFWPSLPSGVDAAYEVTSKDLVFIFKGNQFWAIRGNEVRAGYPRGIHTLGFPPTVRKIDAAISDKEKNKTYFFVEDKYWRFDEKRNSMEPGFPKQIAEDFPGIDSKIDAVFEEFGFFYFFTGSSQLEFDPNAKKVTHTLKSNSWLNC
Outline: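 MMP-3 activated with APMA (4-aminophenylmercuric acetate); cleavage of quenched fluorogenic substrate (7-methoxycoumarin-4-yl)-Arg-Pro-Lys-Pro-Tyr-Ala-Nva-Trp-Met-Lys(Dnp)-NH₂ at the Ala–Nva bond monitored; IC50 (nM) derived.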

Collagenase 3 = Collagenase 3 (Homo sapiens, UniProt P45452); test: In vitro inhibition of human matrix metalloprotease-13

SMILES	pIC50 (Interstitial collagenase)	pIC50 [1]	pIC50 [2]	pIC50 (Stromelysin-1)	pIC50 (Collagenase 3)
COc1ccc(CNC(=O)CN(C(CCSCc2ccccc2)C(=O)NO)S(=O)(=O)c2ccc(OC)cc2)cc1 (centres undefined)	7.72	9.15	9.70	9.05	9.15
COc1ccc(S(=O)(=O)N(CC(C)C)C(CCSCc2c(F)c(F)c(F)c(F)c2F)C(=O)NO)cc1 (centres undefined)	–	5.74	6.83	6.15	6.39
COc1ccc(S(=O)(=O)N(CC(C)C)C(CCSCc2ccc(-c3ccccc3)cc2)C(=O)NO)cc1 (centres undefined)	–	7.52	9.70	7.70	–
COc1ccc(S(=O)(=O)N(CC(=O)NC2CCCCC2)C(CCSCc2ccccc2)C(=O)NO)cc1 (centres undefined)	7.80	9.00	9.70	8.80	9.10
COc1ccc(S(=O)(=O)N(CC(=O)NCc2ccccc2)C(CCSCc2ccccc2)C(=O)NO)cc1 (centres undefined)	7.29	9.15	9.70	8.80	9.30
COc1ccc(S(=O)(=O)N(CC(C)C)C(CCS(=O)(=O)Cc2ccccc2)C(=O)NO)cc1 (centres undefined)	6.40	8.37	9.05	7.99	7.93
COc1ccc(S(=O)(=O)N(CC(C)C)C(CCSCc2ccccc2)C(=O)NO)cc1 (centres undefined)	6.98	9.15	> 10.00	9.15	7.92
CC(C)CN(C(CCSCc1ccccc1)C(=O)NO)S(=O)(=O)c1ccc(Oc2ccccc2)cc1 (centres undefined)	–	8.80	9.30	8.38	8.49
COc1ccc(S(=O)(=O)N(CC(C)C)C(CCSCc2ccc(OCc3ccccc3)cc2)C(=O)NO)cc1 (centres undefined)	–	–	8.10	7.54	–
CCC(C(=O)NO)N(CC(C)C)S(=O)(=O)c1ccc(OC)cc1 (centres undefined)	6.42	7.28	8.15	7.35	7.02
COc1ccc(S(=O)(=O)N(CC(C)C)C(CCSCc2cccc(OC)c2)C(=O)NO)cc1 (centres undefined)	6.53	8.42	8.49	8.24	8.28
COc1ccc(S(=O)(=O)N(CC(=O)NC(c2ccccn2)c2ccccn2)C(CCSCc2ccccc2)C(=O)NO)cc1 (centres undefined)	7.41	9.40	9.70	8.96	9.40
COc1ccc(S(=O)(=O)N(CC(=O)N2CCOCC2)C(CCSCc2ccccc2)C(=O)NO)cc1 (centres undefined)	6.27	7.80	7.54	6.71	7.64
COc1ccc(S(=O)(=O)N(CC(C)C)C(CCSCc2cccnc2)C(=O)NO)cc1 (centres undefined)	6.90	8.20	8.52	8.21	7.79
COc1ccc(S(=O)(=O)N(CC(=O)NCc2cccnc2)C(CCSCc2ccccc2)C(=O)NO)cc1 (centres undefined)	–	8.92	9.70	8.66	8.96
CC(C)CN(C(CCSCc1ccccc1)C(=O)NO)S(=O)(=O)c1ccc(Br)cc1 (centres undefined)	6.79	7.80	8.37	7.82	7.85
CC(C)CN(C(CCSCc1ccccc1)C(=O)NO)S(=O)(=O)c1ccc(-c2ccccc2)cc1 (centres undefined)	–	8.39	8.60	7.05	8.42
COc1ccc(S(=O)(=O)N(CC(C)C)C(CCSCc2ccsc2)C(=O)NO)cc1 (centres undefined)	6.73	8.49	9.00	8.27	8.29
COc1ccc(S(=O)(=O)N(CC(=O)NC(C2CCCCC2)C2CCCCC2)C(CCSCc2ccccc2)C(=O)NO)cc1 (centres undefined)	–	8.05	8.73	–	–
COc1ccc(S(=O)(=O)N(CC(=O)NCC2CCCCC2)C(CCSCc2ccccc2)C(=O)NO)cc1 (centres undefined)	–	9.52	11.00	–	–
COc1ccc(S(=O)(=O)N(CC(=O)NCc2cc(OC)cc(OC)c2)C(CCSCc2ccccc2)C(=O)NO)cc1 (centres undefined)	7.44	8.80	9.22	8.33	8.64
COc1ccc(S(=O)(=O)N(CC(=O)NC(c2ccccc2)c2ccccc2)C(CCSCc2ccccc2)C(=O)NO)cc1 (centres undefined)	–	8.64	9.30	8.43	8.35
COc1ccc(S(=O)(=O)N(CC(=O)NCc2c(OC)cc(OC)cc2OC)C(CCSCc2ccccc2)C(=O)NO)cc1 (centres undefined)	7.31	8.92	9.52	8.60	8.80
